In ChEMBL document CHEMBL3244143, “Synthesis and gastric antisecretory properties of an 8-aza-and a 10-oxa-8,12-secoprostaglandin” (1978):

Tests used:
Rattus norvegicus [1] = assay: Antisecretory activity in rat assessed as decrease in volume of gastric secretion at 1.5 mg/kg, sc immediately after surgery and again 2 hrs later measured after 4 hrs of pyloric ligation; assay type: functional, Stomach; design: scale not given: the % may be the effect or the level left; conditions: route subcutaneous
How it was run: (§1)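 Pylorus-ligated rats under ether anesthesia via midline incision; 1.5 mg/kg sc given immediately after surgery and again 2.0 h later (total 3 mg/kg), diluted in phosphate buffer pH 7.4, 1 mL/kg. Six rats per compound plus vehicle control group. Killed 4 h after ligation; gastric volume measured, contents centrifuged 5000 rpm 10 min, supernatant titrated with 0.1 N NaOH to pH 7.0 (mequiv); % change vs control.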

Rattus norvegicus [2] = assay: Antisecretory activity in rat assessed as decrease in total acid at 1.5 mg/kg, sc immediately after surgery and again 2 hrs later measured after 4 hrs of pyloric ligation; assay type: functional; design: scale not given: the % may be the effect or the level left; conditions: route subcutaneous; how it was run: as §1

| Compound | Activity (Rattus norvegicus [1]) | Activity (Rattus norvegicus [2]) |
| --- | --- | --- |
| CCCCCC(O)/C=C/CCOC(=O)CCCCCCCC(=O)OC (stereo not given) | 25% | 34% |
| CCCCCC(O)/C=C/CCCC(=O)N(C)CCCCCCC(=O)OC (stereo not given) | 21% | 32% |
| CCCCCC(O)/C=C/CCCC(=O)N(C)CCCCCCC(=O)O (stereo not given) | 25% | 25% |
| CCCCC[C@H](O)/C=C/[C@H]1[C@H](O)CC(=O)[C@@H]1CCCCCCC(=O)O [ALPROSTADIL] | 74% | 96% |
| CCCCC[C@H](O)/C=C/[C@@H]1[C@@H](C/C=C\CCCC(=O)O)[C@@H](O)C[C@H]1O [DINOPROST] | 37% | 42% |
